Assay [1] has as its system M1. Particulars: cited from earlier work; for IC50: read-out: M1 IC50, MLSCN screen hit.
Assay [2] has as its target hM3 (Homo sapiens, UniProt P20309). The assay can be described thus: calcium mobilization assay, hM3 CHO-K1 cells. The assay is classed as cell-based. (Calcium flux is commonly read through the fluorescence of an indicator in the cells.)
Assay [3] has as its target T1, hM5 (Homo sapiens, UniProt P08912).
T1 sequence (P08912 1-532): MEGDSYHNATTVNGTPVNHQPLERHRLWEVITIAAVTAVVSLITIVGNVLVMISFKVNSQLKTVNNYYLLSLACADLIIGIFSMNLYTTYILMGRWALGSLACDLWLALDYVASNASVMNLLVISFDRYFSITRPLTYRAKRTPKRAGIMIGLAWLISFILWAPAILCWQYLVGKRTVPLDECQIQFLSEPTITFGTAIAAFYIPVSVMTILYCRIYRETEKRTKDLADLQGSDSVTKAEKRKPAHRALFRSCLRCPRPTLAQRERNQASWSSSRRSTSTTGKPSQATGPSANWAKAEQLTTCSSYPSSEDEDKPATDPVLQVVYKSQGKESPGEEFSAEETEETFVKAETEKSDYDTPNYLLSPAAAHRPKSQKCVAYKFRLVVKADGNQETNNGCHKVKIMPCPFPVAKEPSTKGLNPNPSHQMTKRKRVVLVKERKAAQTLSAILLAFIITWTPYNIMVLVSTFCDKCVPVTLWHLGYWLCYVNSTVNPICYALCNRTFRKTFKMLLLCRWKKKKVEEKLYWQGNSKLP
The assay can be described thus: calcium mobilization assay, hM5 CHO-K1 cells. Particulars: compound at 10 μM. The format is cell-based. Summed up: (§1)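 CHO-K1 cells stably expressing human receptor (M2 line also stably transfected with Gqi5 chimeric G protein so it signals through calcium; M5 line without chimera) were plated overnight. Cells were loaded with 2 μM Fluo-4 AM in HBSS/20 mM HEPES/2.5 mM probenecid, pH 7.4, for 45 min at 37°C, then dye was replaced with buffer. Cells were pre-incubated with 10 μM test compound, then given sub-maximal acetylcholine or carbachol. Signal was normalized to baseline and expressed as % of maximal acetylcholine response.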

For assay [4], the target named is T2, hM2 (Homo sapiens, UniProt P08172).
T2 sequence (P08172 1-466): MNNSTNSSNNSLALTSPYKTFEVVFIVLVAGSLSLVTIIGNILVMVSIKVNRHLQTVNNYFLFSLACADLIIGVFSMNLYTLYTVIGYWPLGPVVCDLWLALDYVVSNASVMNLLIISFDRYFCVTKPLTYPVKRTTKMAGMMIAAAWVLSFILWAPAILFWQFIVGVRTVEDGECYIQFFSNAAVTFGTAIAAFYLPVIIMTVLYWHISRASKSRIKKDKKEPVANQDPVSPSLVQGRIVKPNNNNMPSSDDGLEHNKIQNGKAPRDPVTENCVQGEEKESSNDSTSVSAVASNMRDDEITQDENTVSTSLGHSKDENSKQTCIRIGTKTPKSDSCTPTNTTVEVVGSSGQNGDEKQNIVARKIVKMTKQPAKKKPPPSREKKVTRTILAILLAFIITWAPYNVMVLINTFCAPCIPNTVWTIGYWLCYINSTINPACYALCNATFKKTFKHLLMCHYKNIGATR
The assay can be described thus: calcium mobilization assay, hM2 CHO cells with Gqi5 chimeric G protein. The format is cell-based. The settings on record: compound at 10 μM. The procedure, abridged:
as §1

Where two headings read alike, the source gives them in different places.

Broadly, the IC50 is the concentration that gives 50% inhibition.

hM3, sequence (P20309 whole entry): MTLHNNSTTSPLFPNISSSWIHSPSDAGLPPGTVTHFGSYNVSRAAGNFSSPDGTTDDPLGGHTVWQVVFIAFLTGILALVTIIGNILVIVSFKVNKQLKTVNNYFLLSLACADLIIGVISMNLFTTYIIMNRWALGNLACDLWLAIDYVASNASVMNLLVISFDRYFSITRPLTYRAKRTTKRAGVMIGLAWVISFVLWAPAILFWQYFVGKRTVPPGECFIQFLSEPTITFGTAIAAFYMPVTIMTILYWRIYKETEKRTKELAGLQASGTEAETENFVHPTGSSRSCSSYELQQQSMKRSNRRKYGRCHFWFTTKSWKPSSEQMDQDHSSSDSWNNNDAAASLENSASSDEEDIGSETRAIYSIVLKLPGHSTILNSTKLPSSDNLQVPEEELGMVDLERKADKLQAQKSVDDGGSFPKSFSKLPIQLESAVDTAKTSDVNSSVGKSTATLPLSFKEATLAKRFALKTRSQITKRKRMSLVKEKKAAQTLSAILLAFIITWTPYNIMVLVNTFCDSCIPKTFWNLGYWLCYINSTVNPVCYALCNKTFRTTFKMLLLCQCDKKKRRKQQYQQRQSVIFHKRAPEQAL

As for `CCN1CCN(c2ccc(NC(=O)CCC3CCCC3)cc2Cl)CC1` [Compound 5], in assay [1] (M1 over M4), the “selectivity versus M4” value is reported as over 340 fold. Besides, in assay [1], the IC50 was 0.441 µM.
`CCN1CCN(c2ccc(NC(=O)c3cc(C(F)(F)F)cc(C(F)(F)F)c3)cc2Cl)CC1` [Compound 8i]: in assay [2] (compound at 10 μM), the “effect on an ACh EC80 on M3” value is recorded as “little effect”. The “effect on an ACh EC80 on M5” value in assay [3] is listed as “little effect”. For the same compound, in assay [4], the “effect on an ACh EC80 on M2” value was “little effect”.
Regarding `CCN1CCN(c2ccc(NC(=O)c3ccccc3Cl)cc2Cl)CC1` [Compound 8a], in assay [2], the IC50 came out at 8.2 µM.
As to `CCN1CCN(c2ccc(NC(=O)c3ccccc3)cc2Cl)CC1` [Compound 6], the “selectivity versus M2-M5” value in assay [1] (M1 over M2-M5) is over 30 fold. Further, in assay [1] (original sample), the half-maximal inhibitory concentration (IC50) is 5 µM.
